# Assay outcomes: PubChem BioAssay, several laboratories
# In the library only some 9.6% were active in any assay of this set; here they are far more common.
# BaF3 tox: parental Ba/F3 cell viability inhibition, counter-screen for JAK2V617F inhibitor project, murine pro-B, CellTiter-Glo luminescence. CellTiter-Glo ATP luminescence. inhibition, % at 5.6 µM. 220,000 compounds, 1.1% hits. AID 1486, 2009;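 active = inhibition above a per-campaign cutoff, the mean inhibition of all tested compounds plus 3 SD, cut at about 27% in these data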;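 also: 0% = DMSO wells and 100% = JAK Inhibitor I control wells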
# MT stabilize HCS: microtubule stabilizers in HeLa cells, primary screen, imaging, high-content imaging; 200,000 compounds, 0.83% hits; HeLa tubulin immunostaining HCS, 24 h; share of cells brighter than vehicle mean+2SD; % tubulin-high responders, % at 10 µM;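 active = plate Z-score above 3 for both tubulin-high and condensed-nucleus cell shares, with cell loss under 80%, at 10 µM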;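 also: anti alpha tubulin signal scored within the nucleus-defined area of each cell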
# bCat nuc transl: modulators of beta-catenin nuclear translocation, primary screen, imaging, HeLa cells, immunofluorescence, high-content; AID 1665, 2009; nuclear translocation activity, % at 5 µM; 190,000 compounds, 0.3% hits;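 active = nuclear translocation activity above 50% at 5 µM, with a well cell count of 50 or more; inconclusive = wells under 50 cells across six images, flagged as toxic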;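 also: per-cell ratio of nuclear to cytoplasmic median beta-catenin stain intensity; plate controls were DMSO negative control for no effect and GSK-3 inhibitor IX positive control for full effect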
#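 Signal – beta-catenin immunofluorescence imaging with DAPI · Test system – human HeLa cell line · Dosing – 5 µM primary single dose, 0.1% DMSO, 0.02–20 µM confirmation series · Measure – % activation, nuclear-to-cytoplasmic median beta-catenin signal ratio per cell · Incubation – 24 h compound exposure at 37°C, 5% CO2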
# APP 5UTR inh: inhibitors of APP translation via 5'UTR reporter, primary screen, APP 5'UTR luciferase, SH-SY5Y cells. SH-SY5Y APP 5'UTR-luciferase reporter, luminescence. inhibition, % at 2 µM. 190,000 compounds, 0.82% hits;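 active = inhibition above a set limit, derived from the sample mean plus 3 SD, cut at about 45% in these data; inconclusive = one replicate passes the limit while the other fails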
# Lmaj promast: Leishmania major promastigote growth inhibition, primary screen; inhibition, % at 10 µM; 200,000 compounds, 9% hits; Leishmania major promastigotes, resazurin fluorescence viability; in the data active = inhibition above about 50%;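 also: promastigotes grown with compound for 44 hours at 28 °C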
# Ba/F3 V617F tox: reduced viability of JAK2V617F-dependent Ba/F3 cells, primary screen, JAK2V617F inhibitor project, cell-based, Ba/F3 EpoR-JAK2V617F, luminescence. ATP luminescence. inhibition, % at 5.6 µM. 220,000 compounds, 1.1% hits;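 active = inhibition above the campaign mean plus 3 SD over all tested compounds, cut at about 24% in these data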;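 also: cytokine-independent growth of Ba/F3 cells driven by EpoR plus mutant JAK2; 0% = DMSO-treated cells and 100% = JAK inhibitor I control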
# Active calls of the source: *; ? = inconclusive; nt = no result given.
SMILES,BaF3 tox,MT stabilize HCS,bCat nuc transl,APP 5UTR inh,Lmaj promast,Ba/F3 V617F tox
CS(=O)(=O)N1N=C(c2ccco2)CC1c1ccc(Cl)cc1Cl (stereo not drawn),5,2,-1,-1,3,4
Cc1cccc(/C(N)=N/OC(=O)N2c3ccccc3Sc3ccccc32)c1,3,2,-1,-13,71*,-5
O=C1CCc2ccc(NS(=O)(=O)c3ccc(F)cc3)cc2N1,0,2,-2,-7,-4,-4
CCCCCCNC1=NCCS1,3,3,0,-2,5,3
Cc1ncc([N+](=O)[O-])n1CC(=O)NC1CCCCC1,0,3,-1,-8,83*,-4
Cc1ccc2c(CC(=O)Nc3nc(C)cs3)coc2c1,3,3,-3,-13,8,0
COc1cc(CN2CCC(CO)(Cc3cccc(C(F)(F)F)c3)CC2)ccc1F,1,nt,0,nt,nt,0
CCOCCCNC(=O)c1cc(C)nn1-c1ccccc1,6,4,0,28,-5,-2
O=S(=O)(CS(=O)(=O)c1ccc(Cl)cc1)c1ccc(Cl)cc1,3,nt,-1,nt,nt,-3
COc1ccc(N(C(=O)c2ccccc2C)S(=O)(=O)c2cccs2)cc1,74*,16*,99*,93*,94*,68*
CC1(C)CC(=O)C2=C(C1)NC1=C(C(=O)c3ccccc31)C2c1ccc(Cl)cc1 (stereo not drawn),8,4,-1,-5,60*,2
COc1ccc2o/c(=N\O)c(C(=O)Nc3ccc(C)cc3)cc2c1,3,5,1,-21,50*,0
O=C(COC(=O)CNC(=O)c1ccc(Br)o1)Nc1ccccc1OC(F)F,3,4,-3,15,0,4
CCCC(=O)Nc1cc(C(=O)O)ccc1S(=O)(=O)c1ccc(Cl)cc1,4,3,-5,11,-8,-1
Cc1ccc(CNC(=O)C(=O)NCC2OCCN2C(=O)c2ccc3c(c2)OCO3)cc1 (stereo not drawn),8,2,0,16,2,5
C=CCc1ccc(OCC(O)CN2CCCCC2)c(OC)c1 (stereo not drawn),5,1,-1,-26,78*,-2
C#CCNC(=O)C1CCN(c2cc(C)nc(-c3ccccc3)n2)CC1,2,3,0,-20,12,-1
Cc1cc2cc(CN(Cc3cccs3)C(=S)NCc3ccco3)c(=O)[nH]c2cc1C,6,4,0,14,88*,5
COc1cccc(NC(=S)N2CCCN(Cc3ccc(F)cc3)C2)c1,4,2,-1,-7,87*,4
CC(=O)c1ccc(OCCCN2CCCCC2)cc1,4,1,nt,6,88*,2
Cc1nccn1-c1cc(C(C)(C)C)nc2c(-c3ccccc3)cnn12,2,4,1,16,67*,-2
O=C(Cn1cnc([N+](=O)[O-])n1)N/N=C/c1ccc2ccccc2c1,-2,5,2,-7,96*,-2
COc1ccc(-n2cc(CNC3CCN(C)CC3)c(-c3cccc(F)c3)n2)cc1,5,3,1,4,100*,10
COC(=O)c1cc2sccc2n1Cc1nc(-c2ccc(OC)cc2)oc1C,5,6,nt,-6,100*,1
CCN(CC)c1ccc(/C=N/n2nnnc2N)c(O)c1,3,24*,nt,-13,-2,6
SMILES,BaF3 tox,MT stabilize HCS,bCat nuc transl,APP 5UTR inh,Lmaj promast,Ba/F3 V617F tox
COc1ccc(C(=O)OCC(=O)NC(=O)NC(C)C)cc1OC,0,6,2,-20,-1,2
O=C(NCCCN1CCOCC1)c1cc2c(s1)CCCC2,2,6,-3,2,91*,-2
CO/N=C/C(=N\Nc1ccc(OC)cc1)C(=O)c1ccc(OC)cc1,3,53*,nt,9,4,-3
CS(=O)(=O)NCC(c1cccnc1)N1CCN(c2ccccc2F)CC1 (stereo not drawn),1,nt,0,nt,nt,-2
CC(C)(C)C(=O)C[n+]1ccc(C(N)=O)cc1,-2,2,-1,-32,-7,-4
Cn1c(=NC(=O)CCl)sc2ccccc21,2,3,0,25,84*,13
CN(C)c1ccc(NC(=S)N2CCN(c3ncc(C(F)(F)F)cc3Cl)CC2)cc1,-1,nt,-2,nt,nt,-7
CCc1n(CC(O)COC2CCCCC2)c2ccccc2[n+]1C (stereo not drawn),57*,2,-2,-4,-2,24*
N#C/C(=C/c1ccncc1)c1nc2ccccc2s1,4,3,0,-34,3,2
Cc1ccc(C(C)C)c(OCCCNCc2cccnc2)c1,6,4,-2,-14,87*,3
Cc1ccc(OC(=O)CCN2C(=O)c3ccccc3C2=O)cc1C,12,3,-1,0,-1,6
CSC1=NS(=O)(=O)c2c(C)nn(C)c2S1,-2,nt,-1,nt,nt,-1
CN1CCN(CCOc2ccc(Cl)c(Cl)c2)CC1,1,4,-2,0,98*,3
Oc1ccc(N2CCN(C(=S)NCCc3ccccc3)CC2)cc1,13,1,6,1,98*,8
CCOc1ccccc1NC(=O)c1ccc(F)c(S(=O)(=O)N2CCC3(CC2)OCCO3)c1,5,3,-2,-3,2,3
CCOCCCn1c(=N)c(C(N)=S)cc2c(=O)n3cccc(C)c3nc21,8,2,-1,7,43,3
Cc1nn(-c2ccc(Cl)cc2)c2[nH]c(=O)c(CNCc3ccc4c(c3)OCO4)cc12,9,6,-1,-4,24,-1
CC(c1ccccc1)N1C(=O)NC(NC(=O)C(C)(C)C)(C(F)(F)F)C1=O (stereo not drawn),8,3,-2,0,52*,3
COc1cc2[nH]c(=O)n3nc(-c4ccccc4)nc3c2cc1OC,2,4,-3,-2,50*,-4
Cc1ccccc1C(=O)NC1CCN(C(=O)Nc2ccccc2Cl)CC1,14,1,-1,3,-3,3
CC1=C([N+](=O)[O-])C(c2cccc(Br)c2)C2=C(N1)c1ccccc1C2=O (stereo not drawn),76*,11*,17,86*,32,77*
O=C(CCn1nc(-c2ccc(F)cc2)ccc1=O)NCc1ccccc1,-12,nt,-2,nt,nt,10
Cc1cc(C(=O)N/N=C/c2cc(N=Nc3ccccc3)ccc2O)n[nH]1,10,5,-1,50*,99*,5
